Experimental data: PMC6263940 (Nature chemical biology, 2018)

What was measured:
ABHD12 [1] = target: T1, ABHD12 (Mus musculus, UniProt Q99LR1); experiment: ABHD12-dependent lyso-PS lipase activity of mouse brain membrane proteome; format: biochemical
T1 sequence (Q99LR1 1-398): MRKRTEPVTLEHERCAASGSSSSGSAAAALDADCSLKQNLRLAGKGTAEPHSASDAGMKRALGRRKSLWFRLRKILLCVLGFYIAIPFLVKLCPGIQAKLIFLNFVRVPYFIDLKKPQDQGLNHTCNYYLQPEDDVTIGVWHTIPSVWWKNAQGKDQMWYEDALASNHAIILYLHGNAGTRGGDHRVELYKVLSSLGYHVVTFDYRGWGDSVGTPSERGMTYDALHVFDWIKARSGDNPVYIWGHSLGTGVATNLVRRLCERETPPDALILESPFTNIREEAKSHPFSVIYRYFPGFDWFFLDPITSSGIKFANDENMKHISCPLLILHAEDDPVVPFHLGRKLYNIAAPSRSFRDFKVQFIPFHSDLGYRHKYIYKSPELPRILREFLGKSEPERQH

[2] = target: T2, mouse brain serine hydrolases (Mus musculus, UniProt Q9QXM0); format: biochemical; settings: MS-ABPP, mouse brain membrane proteome, 1 μM
T2 sequence (Q9QXM0 1-425): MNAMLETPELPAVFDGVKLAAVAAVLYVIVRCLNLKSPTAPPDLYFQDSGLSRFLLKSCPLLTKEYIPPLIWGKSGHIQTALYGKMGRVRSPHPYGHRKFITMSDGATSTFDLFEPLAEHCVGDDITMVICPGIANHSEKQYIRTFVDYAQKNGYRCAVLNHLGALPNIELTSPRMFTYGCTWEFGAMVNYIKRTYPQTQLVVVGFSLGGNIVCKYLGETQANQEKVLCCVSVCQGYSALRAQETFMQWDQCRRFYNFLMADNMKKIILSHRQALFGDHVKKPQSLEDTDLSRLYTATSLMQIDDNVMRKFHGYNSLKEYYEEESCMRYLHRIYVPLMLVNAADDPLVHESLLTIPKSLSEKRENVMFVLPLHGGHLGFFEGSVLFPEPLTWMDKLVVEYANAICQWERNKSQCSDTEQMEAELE

[3] = tested on: mouse brain serine hydrolases; format: biochemical; settings: gel-based ABPP 0.1 or 2 μM; MS-based ABPP 1 μM
ABHD12 [4] = target: T3, ABHD12 (Homo sapiens, UniProt Q8N2K0); format: cell-based
T3 sequence (Q8N2K0 1-398): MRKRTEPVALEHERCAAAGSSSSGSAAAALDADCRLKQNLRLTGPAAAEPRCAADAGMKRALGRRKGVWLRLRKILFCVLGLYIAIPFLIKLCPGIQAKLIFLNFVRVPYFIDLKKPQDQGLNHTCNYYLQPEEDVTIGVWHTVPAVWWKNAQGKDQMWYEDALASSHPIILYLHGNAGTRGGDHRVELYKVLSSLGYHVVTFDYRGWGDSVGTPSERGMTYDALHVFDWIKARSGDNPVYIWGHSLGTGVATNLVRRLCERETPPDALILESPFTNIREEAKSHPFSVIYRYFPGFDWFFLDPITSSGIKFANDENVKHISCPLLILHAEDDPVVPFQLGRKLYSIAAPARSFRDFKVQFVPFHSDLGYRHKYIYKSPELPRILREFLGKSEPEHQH
In short: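 THP-1 cells (6 million in 10 mL) given test compound (1–1000 nM) or DMSO for 4 h at 37 °C, 5% CO₂, then washed twice in ice-cold DPBS. Membrane proteome incubated with 17:1 lyso-PS (100 μM final), 20 min, 37 °C. Readout is the LC-MS 17:1 FFA/15:0 FFA ratio minus the JJH350 (10 μM)-treated membrane background. IC50 fitted as log(inhibitor) vs normalized response.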

ABHD12 [5] = target: T1, ABHD12; experiment: Ex vivo gel-based competitive ABPP; format: in vivo
ABHD2 = target: T4, ABHD2 (Mus musculus, UniProt Q9QXM0); experiment: Quantitative MS-ABPP of brain membrane proteome from treated mice: ABHD2; format: in vivo; settings: 30 mg/kg, i.p., 4 h
T4 sequence (Q9QXM0 1-425): T2 sequence (Q9QXM0 1-425)
In short: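 Mice dosed i.p. with test compound (30 mg/kg) or vehicle and killed after 4 h (isoflurane, then cervical dislocation). Brain membrane serine hydrolase activities quantified by MS-based ABPP. Each protein's value is the mean of median peptide ratios (treated vs vehicle) ± SEM, from n = 4 or 3 independent samples per compound.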

mouse PLA2G6 = target: T5, mouse PLA2G6 (Mus musculus, UniProt P97819); experiment: Competitive gel ABPP; format: biochemical; settings: membrane lysate 1 mg/mL of transfected HEK293T cells, FP-Rh
T5 sequence (P97819 1-807): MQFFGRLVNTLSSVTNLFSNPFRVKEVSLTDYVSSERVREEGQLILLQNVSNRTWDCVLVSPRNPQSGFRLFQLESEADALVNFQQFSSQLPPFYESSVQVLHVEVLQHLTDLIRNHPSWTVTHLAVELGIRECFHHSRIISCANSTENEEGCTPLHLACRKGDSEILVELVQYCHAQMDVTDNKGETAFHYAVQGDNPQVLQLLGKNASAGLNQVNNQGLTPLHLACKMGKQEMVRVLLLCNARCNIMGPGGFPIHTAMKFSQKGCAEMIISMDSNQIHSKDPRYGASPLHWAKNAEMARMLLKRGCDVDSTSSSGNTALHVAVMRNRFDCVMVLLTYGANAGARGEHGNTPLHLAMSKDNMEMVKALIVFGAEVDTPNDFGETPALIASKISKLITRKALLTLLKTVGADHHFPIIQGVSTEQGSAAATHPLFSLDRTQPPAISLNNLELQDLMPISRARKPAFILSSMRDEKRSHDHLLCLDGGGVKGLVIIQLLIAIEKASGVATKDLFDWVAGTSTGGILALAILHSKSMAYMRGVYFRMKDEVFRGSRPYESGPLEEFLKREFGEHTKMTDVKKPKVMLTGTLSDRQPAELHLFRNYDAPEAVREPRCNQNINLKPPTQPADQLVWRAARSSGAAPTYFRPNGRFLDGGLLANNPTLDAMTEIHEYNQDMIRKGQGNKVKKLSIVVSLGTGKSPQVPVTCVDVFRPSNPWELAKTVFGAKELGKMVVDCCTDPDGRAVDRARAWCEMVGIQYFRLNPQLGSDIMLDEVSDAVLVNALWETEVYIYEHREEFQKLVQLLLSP
In short: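 HEK293T cells transiently transfected with mouse PLA2G6 cDNA (pCMV-SPORT6); membrane lysate (1 mg/mL) prepared. Lysate pre-exposed to test compound, then labelled with FP-Rh (1 μM final, 45 min, 37 °C). Gel band intensity compared with a control-treated sample.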

mice = experiment: Two-week daily dosing, overt signs of toxicity; format: in vivo, mouse; settings: adult mice, 30 mg/kg daily, p.o., two weeks

FC(F)(F)Oc1ccc(Oc2ccnc(N3CCC(NC(=S)Nc4cccnc4)CC3)c2Cl)c(Cl)c1 [DO264, N-3-pyridyl-N’-(1-[3-chloro-4-{2-chloro-4-(trifluoromethoxy)phenoxy}pyridine-2-yl]piperidin-4-yl)thiourea]
IC50 (ABHD12 [1]): 2.8 nM | inhibition of mouse ABHD2 in vitro [2]: did not inhibit | selectivity for ABHD12 over other mouse brain serine hydrolases [3]: excellent selectivity | IC50 (ABHD12 [4]): 26 nM | brain ABHD12 activity at 48 h post-dosing (ABHD12 [5]; 30 mg/kg, i.p.): partial recovery | time post-treatment over which inhibition of brain ABHD12 activity was observed (ABHD12 [5]; 30 mg/kg, i.p.): 4 to 24 h | brain ABHD12 activity, ex vivo analysis with JJH350 probe (ABHD12 [5]; C57BL/6 mice, 30 and 60 mg/kg, i.p. (4 h or 24 h) or p.o. (4 h)): complete inhibition | inhibition of ABHD12 in peripheral tissues of mice (ABHD12 [5]; i.p., 30 mg/kg, 4 h, FP-Rh and JJH350 probes): selectively inhibited | reduction in ABHD2 activity in treated mice (ABHD2): 40-50% | inhibition of recombinantly expressed PLA2G6 (mouse PLA2G6): nor did the compound inhibit | overt signs of toxicity, such as weight loss or behavioral distress (mice): neither compound produced overt signs of toxicity
